Activity calls are given as the source filed them. The calls are words filed in the database; no cut-off is given here.
What was measured:
Enterobacter cloacae [1] = test: Synergistic antibacterial activity against multidrug-resistant Enterobacter cloacae 117029 after 18 hrs in presence of rifampicin by checkerboard assay; assay type: functional; settings: Enterobacter cloacae, 117029, 18 h
In short: (§1)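 Checkerboard in MHB with a 10 × 7 matrix: antibiotic serially diluted along one axis, adjuvant along the other. Inoculum was a 1:50 dilution of a 0.5 McFarland suspension, incubated 18 h at 37 °C and read on a plate reader. Each FIC is the concentration in a no-growth well divided by the MIC alone; FIC index is their sum, with ≤0.5 taken as synergy.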

Pseudomonas aeruginosa [2] = test: Potentiation of rifampicin-induced antibacterial activity against Pseudomonas aeruginosa PAO200 harboring MexAB-oprM deletion mutant after 18 hrs by checkerboard assay; assay type: functional
In short: (§2)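 Checkerboard in Mueller-Hinton broth: antibiotic serially diluted along one axis and adjuvant along the other (10 × 7 matrix). Inoculum from a 0.5 McFarland saline suspension diluted 1:50 in MHB; 18 h at 37 °C, then plate read. MIC is the lowest concentration with no growth. FIC of each agent is its concentration in a no-growth well divided by its MIC alone; FIC index is the sum of both. FIC index ≤0.5 counts as synergy.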

Enterobacter cloacae [3] = test: Potentiation of rifampicin-induced antibacterial activity against multidrug-resistant Enterobacter cloacae 117029 at 4 ug/ml after 18 hrs by checkerboard assay; assay type: functional; in short: as §2
Pseudomonas aeruginosa [4] = test: Potentiation of rifampicin-induced antibacterial activity against multidrug/extremely drug-resistant/colistin-resistant Pseudomonas aeruginosa isolate 101243 at 4 ug/ml after 18 hrs by checkerboard assay; assay type: functional; in short: as §2
[5] = Cytotoxicity against human JIMT1 cells assessed as cell viability at 20 uM after 48 hrs by MTS assay relative to control; assay type: cell-based, JIMT-1; settings: read-out: Activity
In short: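 DU145 and JIMT-1 grown in DMEM with 10% FBS and penicillin/streptomycin at 37 °C, 5% CO2. 7500–9000 cells/well were seeded for 24 h, then treated at 2.5–30 µM (final) for 48 h. MTS reagent (20% v/v) added for 4 h and OD read at 490 nm after blank subtraction; viability expressed relative to vehicle control.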

Pseudomonas aeruginosa [6] = test: Induction of cytoplasmic membrane depolarization in Pseudomonas aeruginosa PAO1 up to 1200 secs by diSC3-5 staining based fluorescence assay; assay type: functional
In short: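 Mid-log PAO1 washed in 5 mM HEPES pH 7.4 with 20 mM glucose and resuspended to OD600 0.05. Cells were loaded with 0.2 mM EDTA and 0.4 µM diSC3-5 for 2 h at 37 °C in the dark, then equilibrated with 100 mM KCl for 30 min. Agent was added and fluorescence followed at 622/670 nm; agents tested at 32 µg/mL.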

Pseudomonas aeruginosa [7] = test: Potentiation of minocycline-induced antibacterial activity against multidrug/extremely drug-resistant/colistin-susceptible Pseudomonas aeruginosa isolate P259-96918 at 4 ug/ml after 18 hrs by checkerboard assay; assay type: functional; in short: as §2
Pseudomonas aeruginosa [8] = test: Potentiation of erythromycin-induced antibacterial activity against Pseudomonas aeruginosa PAO1 at 4 ug/ml after 18 hrs by checkerboard assay; assay type: functional; in short: as §2
Pseudomonas aeruginosa [9] = test: Synergistic antibacterial activity against Pseudomonas aeruginosa PAO1 after 18 hrs in presence of ceftazidime by checkerboard assay; assay type: functional; settings: PAO1, 18 h
In short: (§3)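 Checkerboard in MHB: antibiotic diluted along one axis and adjuvant along the other (10 × 7 matrix). Inoculum was a 1:50 dilution in MHB of a 0.5 McFarland saline suspension; incubated 18 h at 37 °C. Each FIC = concentration in the no-growth well divided by the MIC alone; FIC index = sum of both FICs. ≤0.5 synergy, 0.5–4 no interaction, ≥4 antagonism.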

Acinetobacter baumannii = test: Antibacterial activity against multidrug-resistant Acinetobacter baumannii 110193 after 18 hrs by microtiter dilution assay; assay type: functional; settings: Acinetobacter baumannii, 110193, 18 h
In short: (§4)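 Broth microdilution following CLSI guidelines. An overnight culture was adjusted to 0.5 McFarland in saline, then diluted 1:50 in Mueller-Hinton broth. This inoculum was added in equal volume to 2-fold serial dilutions of agent in MHB and incubated 18 h at 37 °C. MIC was the lowest concentration with no visible growth.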

Klebsiella pneumoniae [10] = test: Antibacterial activity against Klebsiella pneumoniae ATCC 13883 after 18 hrs by microtiter dilution assay; assay type: functional; settings: ATCC 13883, 18 h
In short: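 Broth microdilution per CLSI. Overnight culture adjusted to 0.5 McFarland in saline, diluted 1:50 in Mueller-Hinton broth, and added to an equal volume of 2-fold serial compound dilutions in MHB. Incubated 18 h at 37 °C. MIC taken as the lowest concentration with no visible growth.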

Pseudomonas aeruginosa [11] = test: Potentiation of minocycline-induced antibacterial activity against multidrug/extremely drug-resistant/colistin-resistant Pseudomonas aeruginosa isolate 101243 at 4 ug/ml after 18 hrs by checkerboard assay; assay type: functional; in short: as §2
Pseudomonas aeruginosa [12] = test: Potentiation of minocycline-induced antibacterial activity against multidrug/extremely drug-resistant/colistin-susceptible Pseudomonas aeruginosa isolate P262-101856 at 4 ug/ml after 18 hrs by checkerboard assay; assay type: functional; in short: as §2
Klebsiella pneumoniae [13] = test: Potentiation of rifampicin-induced antibacterial activity against multidrug-resistant Klebsiella pneumoniae 116381 at 4 ug/ml after 18 hrs by checkerboard assay; assay type: functional; in short: as §2
Pseudomonas aeruginosa [14] = test: Potentiation of rifampicin-induced antibacterial activity against multidrug/extremely drug-resistant/colistin-susceptible Pseudomonas aeruginosa isolate P264-104354 assessed as fold reduction in rifampicin MIC at 4 ug/ml after 18 hrs by checkerboard assay relative to control; assay type: functional
In short: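 Checkerboard broth microdilution in MHB: antibiotic serially diluted along one axis, adjuvant along the other (10 × 7 matrix). Inoculum from 0.5 McFarland saline suspension diluted 1:50 in MHB; 18 h at 37 °C. MIC taken as lowest concentration with no growth. FIC per agent = combination MIC/MIC alone; FIC index = sum (≤0.5 synergy).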

Pseudomonas aeruginosa [15] = test: Synergistic antibacterial activity against Pseudomonas aeruginosa PAO1 after 18 hrs in presence of trimethoprim by checkerboard assay; assay type: functional; settings: PAO1, 18 h; in short: as §3
Pseudomonas aeruginosa [16] = test: Antibacterial activity against multidrug/extremely drug-resistant/colistin-susceptible Pseudomonas aeruginosa isolate P264-104354 after 18 hrs by microtiter dilution assay; assay type: functional; settings: isolate P264-104354, 18 h; in short: as §4
Pseudomonas aeruginosa [17] = test: Potentiation of meropenem-induced antibacterial activity against Pseudomonas aeruginosa PAO1 at 4 ug/ml after 18 hrs by checkerboard assay; assay type: functional; in short: as §2
Pseudomonas aeruginosa [18] = test: Synergistic antibacterial activity against Pseudomonas aeruginosa PAO1 after 18 hrs in presence of rifampicin by checkerboard assay; assay type: functional; settings: PAO1, 18 h; in short: as §3
Pseudomonas aeruginosa [19] = test: Potentiation of minocycline-induced bactericidal activity against Pseudomonas aeruginosa PAO1 at 0.125 times antibacterial MIC after 90 mins; assay type: functional
In short: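 Combination time-kill in PAO1 (LB, 37 °C). Aliquots taken at 0–360 min, serially diluted in PBS, plated on LB agar, and CFU counted after 20 h at 37 °C.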

[20] = Ratio of cytotoxic concentration against human DU145 cells to synergistic concentration for Pseudomonas aeruginosa PAO1 in presence of minocycline
[21] = Ratio of cytotoxic concentration against human JIMT1 cells to synergistic concentration for Pseudomonas aeruginosa PAO1 in presence of minocycline
Escherichia coli = test: Antibacterial activity against gentamicin-resistant Escherichia coli isolate CAN-ICU 61714 after 18 hrs by microtiter dilution assay; assay type: functional; settings: isolate CAN-ICU 61714, 18 h; in short: as §4
Pseudomonas aeruginosa [22] = test: Potentiation of rifampicin-induced antibacterial activity against Pseudomonas aeruginosa PAO1 at 4 ug/ml after 18 hrs by checkerboard assay; assay type: functional; in short: as §1

**Q.** For `Cl.Cl.Cl.Cl.Cl.Cl.Cl.NCCCC[C@H](N)C(=O)N(CCCCCCCCCCCCO[C@@H]1[C@@H](O[C@H]2O[C@H](CO)[C@@H](O)[C@H](N)[C@H]2O)[C@H](N)C[C@H](N)[C@H]1O[C@H]1O[C@H](CN)[C@@H](O)C[C@H]1N)Cc1c2ccccc2c(Cl)c2ccccc12`, which MIC (Enterobacter cloacae [1]) is on record?
**A.** 4 µg/mL

**Q.** And the “fractional inhibitory concentration index (FICI)” value (Pseudomonas aeruginosa [2])?
**A.** 0.129

**Q.** And the “fractional inhibitory concentration index (FICI)” value (Enterobacter cloacae [3])?
**A.** 0.02

**Q.** What about the “fractional inhibitory concentration index (FICI)” value (Pseudomonas aeruginosa [4]) of the same molecule?
**A.** 0.188

**Q.** And the viability at 48 h, 20 µM [5]?
**A.** > 50%

**Q.** What about the Activity (Pseudomonas aeruginosa [6]) of the same molecule?
**A.** Dose-dependent effect

**Q.** And the “fractional inhibitory concentration index (FICI)” value (Pseudomonas aeruginosa [7])?
**A.** 0.047

**Q.** What about the “fractional inhibitory concentration index (FICI)” value (Pseudomonas aeruginosa [8]) of the same molecule?
**A.** 0.156

**Q.** And the MIC (Pseudomonas aeruginosa [9])?
**A.** 2 µg/mL

**Q.** And the MIC (Acinetobacter baumannii)?
**A.** 16 µg/mL

**Q.** And the MIC (Klebsiella pneumoniae [10])?
**A.** 128 µg/mL

**Q.** What about the “fractional inhibitory concentration index (FICI)” value (Pseudomonas aeruginosa [11]) of the same molecule?
**A.** 0.281

**Q.** And the “fractional inhibitory concentration index (FICI)” value (Pseudomonas aeruginosa [12])?
**A.** 0.133

**Q.** What about the “fractional inhibitory concentration index (FICI)” value (Klebsiella pneumoniae [13]) of the same molecule?
**A.** 0.047

**Q.** What about the “fold change (FC)” value (Pseudomonas aeruginosa [14]) of the same molecule?
**A.** 64

**Q.** And the MIC (Pseudomonas aeruginosa [15])?
**A.** 2 µg/mL

**Q.** And the MIC (Pseudomonas aeruginosa [16])?
**A.** 32 µg/mL

**Q.** And the “fractional inhibitory concentration index (FICI)” value (Pseudomonas aeruginosa [17])?
**A.** 2.031

**Q.** What about the MIC (Pseudomonas aeruginosa [18]) of the same molecule?
**A.** 1 µg/mL

**Q.** What about the Activity (Pseudomonas aeruginosa [19]) of the same molecule?
**A.** Active

**Q.** And the Ratio [20]?
**A.** 6

**Q.** What about the Ratio [21] of the same molecule?
**A.** 6

**Q.** What about the MIC (Escherichia coli) of the same molecule?
**A.** 32 µg/mL

**Q.** And the “fractional inhibitory concentration index (FICI)” value (Pseudomonas aeruginosa [22])?
**A.** 0.094

From ChEMBL document CHEMBL4014308, “Amphiphilic Tobramycin-Lysine Conjugates Sensitize Multidrug Resistant Gram-Negative Bacteria to Rifampicin and Minocycline” (J Med Chem, 2017)
